The source made the active and inactive calls. No cut-off for these calls is given here.

These results are taken from ChEMBL document CHEMBL3044720, “Phytotoxic Eremophilanes from Ligularia macrophylla” (J Agric Food Chem, 2007).

Test [1] has as its system Lactuca sativa. As to the kind of experiment: Phytotoxic activity against Lactuca sativa (lettuce) seeds assessed as inhibition of germination at 10 uM at 26 degC measured 7 days post-drug dose. It counts as functional, organism-based. The procedure, abridged: (§1)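 Each well held 5 mg lettuce or 10 mg bentgrass seed plus 250 µL of compound in water with 3% acetone final; acetone/water controls were included. Sealed plates were kept at 26 °C under continuous light (173 µmol/m²/s). Germination was rated visually on a 0–5 scale (0 = no effect, 5 = no germination/growth) against controls, after 7 days for lettuce and 12 days for bentgrass.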

Test [2] concerns Allium cepa. As to the kind of experiment: Inhibition of mitotic cell division in Allium cepa cv. Evergreen (onion) root tips assessed as cell count at metaphase stage of cell cycle at 100 to 300 uM at 24 degC. It counts as functional, organism-based.
The subject of test [3] is Lactuca sativa. As to the kind of experiment: Phytotoxic activity against Lactuca sativa (lettuce) seeds assessed as inhibition of germination at 1 uM at 26 degC measured 7 days post-drug dose. It counts as functional, organism-based. The procedure, abridged:
as §1

Test [4] concerns Coptotermes formosanus. As to the kind of experiment: Antitermite activity against greater than third-instar stage of Coptotermes formosanus workers/1 soldier in compound-pretreated filter paper assessed as mortality at 0.5% at 26 degC after 13 days (reference value: 3.8 +/-4.8%). Type of test: functional. The procedure, abridged:
(§2)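 Test material in acetone (100 µL) was blotted onto 2.5 cm filter paper discs, dried several hours, then moistened with 100 µL water. Each dish held 20 workers (third instar or greater) and two soldiers. Dishes were kept at ca. 100% RH and 26 °C, with water-only controls. Four replicates came from different colonies. Mortality was scored daily for 3 weeks, reported as mean and SD, and compared by ANOVA with Fisher LSD (P < 0.05).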

Test [5] concerns Allium cepa. As to the kind of experiment: Inhibition of mitotic cell division in Allium cepa cv. Evergreen (onion) root tips assessed as cell count at telophase stage of cell cycle at 100 to 300 uM at 24 degC. It counts as functional, organism-based.
Test [6] relates to Lactuca sativa. As to the kind of experiment: Phytotoxic activity against Lactuca sativa (lettuce) seeds assessed as inhibition of germination at 100 uM at 26 degC measured 7 days post-drug dose. It counts as functional, organism-based. The procedure, abridged: as §1
For test [7], the system named is Agrostis stolonifera. As to the kind of experiment: Phytotoxic activity against Agrostis stolonifera seeds assessed as inhibition of germination at 1 uM at 26 degC measured 12 days post-drug dose. Type of test: functional, organism-based. The procedure, abridged: as §1
Test [8] relates to Coptotermes formosanus. As to the kind of experiment: Antitermite activity against greater than third-instar stage of Coptotermes formosanus workers/1 soldier in compound-pretreated filter paper assessed as mortality at 0.5% at 26 degC after 21 days (reference value: 3.8 +/-4.8%). Type of test: functional. The procedure, abridged:
as §2

Test [9] concerns Lactuca sativa. As to the kind of experiment: Phytotoxic activity against Lactuca sativa (lettuce) seeds assessed as inhibition of germination at 1000 uM at 26 degC measured 7 days post-drug dose. Type of test: functional, organism-based. The procedure, abridged: as §1
For test [10], the system named is Allium cepa. As to the kind of experiment: Inhibition of mitotic cell division in Allium cepa cv. Evergreen (onion) root tips assessed as cell count at prophase stage of cell cycle at 100 to 300 uM at 24 degC. Type of test: functional, organism-based.
Test [11] relates to Cucumis sativus. As to the kind of experiment: Induction of cell membrane integrity disruption in Cucumis sativus (cucumber) cotyledons assessed as electrolyte leakage at 25 degC by conductivity meter analysis. It counts as functional. The procedure, abridged: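 Twenty-five 4 mm cucumber cotyledon discs (~50 mg fresh weight) were bathed in 5 mL of 2% sucrose, 1 mM MES pH 6.5, with 1% (v/v) acetone final in controls and treatments. Incubation was at 25 °C in darkness. Leakage into the bathing medium was followed over time by conductivity; six replicates per treatment.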

Test [12] concerns Coptotermes formosanus. As to the kind of experiment: Antitermite activity against greater than third-instar stage of Coptotermes formosanus workers/1 soldier in compound-pretreated filter paper assessed as mortality at 0.5% at 26 degC after 6 days (reference value: 2.5 +/-5%). Type of test: functional. The procedure, abridged: as §2
Test [13] relates to Cucumis sativus. As to the kind of experiment: Inhibition of photosynthetic electron transport rate in Cucumis sativa Straight Eight (cucumber) cotyledons assessed as chlorophyll fluorescence at 100 uM at 22 degC measured at 2 to 24 hr post-drug treatment under constant light by fluorometer analysis. Type of test: functional, organism-based. The procedure, abridged: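 8 mm cotyledon discs were cut from 6-day-old cucumber 'Straight Eight'. Variable chlorophyll fluorescence was read with a pulse-modulated fluorometer before treatment, then at 2, 4, 8 and 24 h. Discs sat in 1 mL 0.1% Tween 20 with 100 µM compound, 0.1% acetone solvent control or 10 µM atrazine, at 22 °C under continuous light; triplicate.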

The test system of test [14] is Lemna aequinoctialis. As to the kind of experiment: Phytotoxic activity against three-frond Lemna paucicostata colonies assessed as growth inhibition at 100 uM after 4 days. It counts as functional, organism-based. The procedure, abridged:
(§3)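 Hoagland medium at pH 5.5 was filter-sterilized, with compound added in acetone or EtOH (1% final); tested range 100 to 0.1 µM. Two three-frond colonies from 4–5-day-old stock cultures were placed per well. Total frond area was imaged on days 0–4, and % increase was taken relative to day 0. IC50 came from a four-parameter logistic fit in R drc.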

For test [15], the system named is Coptotermes formosanus. As to the kind of experiment: Antitermite activity against greater than third-instar stage of Coptotermes formosanus workers/1 soldier in compound-pretreated filter paper assessed as filter paper consumption at 0.5% at 26 degC after 21 days (reference value: 41.4 +/-5.6 mg). Type of test: functional.
Test [16] has as its system Allium cepa. As to the kind of experiment: Inhibition of mitotic cell division in Allium cepa cv. Evergreen (onion) root tips assessed as cell count at anaphase stage of cell cycle at 100 to 300 uM at 24 degC. It counts as functional, organism-based.
For test [17], the system named is Coptotermes formosanus. As to the kind of experiment: Antitermite activity against greater than third-instar stage of Coptotermes formosanus workers/1 soldier in compound-pretreated filter paper assessed as mortality at 0.5% at 26 degC after 1 day (reference value: 0%). It counts as functional. The procedure, abridged: as §2
The subject of test [18] is Lemna aequinoctialis. As to the kind of experiment: Phytotoxic activity against three-frond Lemna paucicostata colonies assessed as growth inhibition after 4 days. It counts as functional, organism-based. The note with it: 96 h. The procedure, abridged:
as §3

Test [19] deals with Agrostis stolonifera. As to the kind of experiment: Phytotoxic activity against Agrostis stolonifera seeds assessed as inhibition of germination at 10 uM at 26 degC measured 12 days post-drug dose. Type of test: functional, organism-based. The procedure, abridged:
as §1

The test system of test [20] is Cucumis sativus. As to the kind of experiment: Inhibition of photosynthetic electron transport rate in Cucumis sativa Straight Eight (cucumber) cotyledons assessed as chlorophyll fluorescence at 10 uM at 22 degC measured at 2 to 24 hr post-drug treatment under constant light by fluorometer analysis. It counts as functional, organism-based. The procedure, abridged: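 Cotyledon discs (8 mm) were cut from 6-day-old plants. Induced variable chlorophyll fluorescence was read on a pulse-modulated fluorometer before each disc was placed in 1 mL of 0.1% Tween 20, with or without treatment; the solvent control was 0.1% acetone. Discs were kept at 22 °C under continuous light and read again at 2, 4, 8 and 24 h. Each treatment was run in triplicate.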

The subject of test [21] is Agrostis stolonifera. As to the kind of experiment: Phytotoxic activity against Agrostis stolonifera seeds assessed as inhibition of germination at 100 uM at 26 degC measured 12 days post-drug dose. It counts as functional, organism-based. The procedure, abridged:
as §1

Another test concerns Colletotrichum acutatum. As to the kind of experiment: Antifungal activity against Colletotrichum acutatum assessed as diameter of growth inhibitory zone at 10 ug after 4-5 days by direct bioautography. It counts as functional. The procedure, abridged: (§4)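 Direct TLC bioautography against strawberry-anthracnose Colletotrichum isolates grown on PDA at 24 ± 2 °C under a 12 h photoperiod. Conidia were harvested from 7–10-day cultures and filtered. Developed plates carrying 10 µg/spot were sprayed with 10^5 spores/mL and held in a moisture chamber for 4 days at 26 °C with a 12 h photoperiod. Zone diameters were measured 4–5 days after treatment.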

The test system of test [22] is Colletotrichum gloeosporioides. As to the kind of experiment: Antifungal activity against Colletotrichum gloeosporioides assessed as growth inhibition at 10 ug after 4-5 days by direct bioautography. It counts as functional, organism-based. The procedure, abridged:
as §4

In a further test the test system is Colletotrichum fragariae. As to the kind of experiment: Antifungal activity against Colletotrichum fragariae assessed as growth inhibition at 10 ug after 4-5 days by direct bioautography. It counts as functional, organism-based. The procedure, abridged: as §4
Test [23] relates to Agrostis stolonifera. As to the kind of experiment: Phytotoxic activity against Agrostis stolonifera seeds assessed as inhibition of germination at 1000 uM at 26 degC measured 12 days post-drug dose. It counts as functional, organism-based. The procedure, abridged:
as §1

For `Cc1coc2c1[C@@H]1OC(=O)[C@H]3CCC[C@H](C2)[C@@]31C`, the inhibition entry in the test with Lactuca sativa [1], in the test with Allium cepa [2], in the test with Lactuca sativa [3], with Allium cepa [5], in the test with Lactuca sativa [6] and with Agrostis stolonifera [7] was “inactive” each time. Also, the inhibition entry in the test on Lactuca sativa [9], in the test on Allium cepa [10], with Cucumis sativus [13] and in the test with Allium cepa [16] was “inactive” in each case. The mortality (commonly the share of the test organisms that died) with Coptotermes formosanus [4] is 3.8%; with Coptotermes formosanus [8] it was 8.8%; in the test with Coptotermes formosanus [12], 1.3%; in the test with Coptotermes formosanus [17], 1.3%. Moreover, the outcome in the test on Cucumis sativus [11] was inactive. Besides, in the test with Lemna aequinoctialis [14], the “growth inhibition (GI)” value was “inactive”. Besides, the Activity in the test on Coptotermes formosanus [15] came to 43.1 mg.

With `C/C=C(/C)C(=O)O[C@@H]1c2c(C)coc2C[C@@]2(O)CCC[C@H](C)[C@@]12C`, the inhibition entry with Lactuca sativa [1], in the test with Allium cepa [2], in the test on Lactuca sativa [3], in the test on Allium cepa [5], in the test with Lactuca sativa [6] and in the test with Agrostis stolonifera [7] was “inactive” throughout. Besides, the inhibition entry in the test on Allium cepa [10], in the test on Agrostis stolonifera [19] and in the test with Allium cepa [16] was “inactive” each time. Besides, the mortality in the test with Coptotermes formosanus [4] was found to be 16.3%; with Coptotermes formosanus [8], 18.8%; with Coptotermes formosanus [12], 3.8%; in the test on Coptotermes formosanus [17] it was 1.3%. Moreover, the IC50 (commonly the point on the concentration scale where inhibition reaches its midpoint) in the test on Lemna aequinoctialis [18] amounted to 2940 nM. The result in the test with Cucumis sativus [11] was inactive. In addition, the inhibition result in the test with Cucumis sativus [13] is “Active”. The Activity in the test on Coptotermes formosanus [15] is on record as 16.5 mg.

`CCNc1nc(Cl)nc(NC(C)C)n1`: in the test on Cucumis sativus [20], the inhibition result was “inactive”.

As to `CCCCC/C=C\C/C=C\CCCCCCCC(=O)O` [LINOLEIC ACID], the inhibition result with Lactuca sativa [1], in the test on Agrostis stolonifera [21], in the test on Lactuca sativa [3], in the test with Lactuca sativa [6], in the test with Agrostis stolonifera [7] and in the test on Lactuca sativa [9] was “inactive” each time. The inhibition result with Agrostis stolonifera [19] is “inactive”. In addition, the mortality amounted to 5% in the test on Coptotermes formosanus [4], 6.3% with Coptotermes formosanus [8], 3.8% with Coptotermes formosanus [12] and 2.5% with Coptotermes formosanus [17]. Also, the Activity with Colletotrichum acutatum is on record as 2.9 mm; in the test with Coptotermes formosanus [15], 44.6 mg. Moreover, the “growth inhibition (GI)” value (in test [22]; in the test with Colletotrichum fragariae) was “inactive” each time.

Take `CC/C=C\C/C=C\C/C=C\CCCCCCCC(=O)O` [LINOLENIC ACID]: the inhibition result in the test on Lactuca sativa [1], in the test with Agrostis stolonifera [21], with Lactuca sativa [3], in the test on Lactuca sativa [6], in the test on Agrostis stolonifera [7] and in the test with Lactuca sativa [9] was “inactive” in each case. Moreover, the inhibition result in the test with Agrostis stolonifera [19] and in the test on Agrostis stolonifera [23] was “inactive” each time. Also, the mortality in the test on Coptotermes formosanus [4] turned out to be 5%; in the test on Coptotermes formosanus [8] it was 6.3%; in the test with Coptotermes formosanus [12], 0%; in the test with Coptotermes formosanus [17], 0%. The results for the Activity in the test with Colletotrichum acutatum and with Coptotermes formosanus [15] were 2.9 mm and 44.2 mg, respectively. Besides, the “growth inhibition (GI)” value (in [22]; in the test with Colletotrichum fragariae) was “inactive” each time.

In the case of `C=C1COC(=O)[C@@]12C[C@H]1CC[C@@H](OC(=O)/C(C)=C\C)[C@H](C)C1(C)C2` (single isomer, unassigned), the inhibition result in the test on Lactuca sativa [1], in the test with Agrostis stolonifera [21], with Lactuca sativa [3], in the test on Lactuca sativa [6], with Agrostis stolonifera [7] and in the test with Agrostis stolonifera [19] was “inactive” throughout. Besides, the mortality is recorded as 2.5% with Coptotermes formosanus [4], 2.5% in the test on Coptotermes formosanus [8], 2.5% in the test on Coptotermes formosanus [12] and 0% in the test on Coptotermes formosanus [17]. Also, the “growth inhibition (GI)” value in the test on Lemna aequinoctialis [14] is “inactive”. Moreover, the Activity with Coptotermes formosanus [15] stood at 40 mg.

As to `CC1=C2C3OC(=O)[C@H]4CCC[C@H](C[C@@H]2OC1=O)[C@]34C` (single isomer, unassigned), the inhibition entry in the test on Lactuca sativa [1], in the test on Agrostis stolonifera [21], with Lactuca sativa [3], with Lactuca sativa [6], with Agrostis stolonifera [7] and in the test on Agrostis stolonifera [19] was “inactive” throughout. The “growth inhibition (GI)” value in the test on Lemna aequinoctialis [14] is “inactive”. In the test with Agrostis stolonifera [23], the inhibition entry was “Active”.
